Drawing on ChEMBL document CHEMBL4229372, “Synthesis and anti-mitotic activity of 2,4- or 2,6-disubstituted- and 2,4,6-trisubstituted-2H-pyrazolo[4,3-c]pyridines” (2018), this text covers Activity for one molecule.

Holding throughout (type): functional
For test [1], the system named is MCF7. The test is described as follows: Cell cycle arrest in human MCF7 cells assessed as accumulation at G2/M phase at 0.25 uM after 24 hrs by propidium iodide staining-based flow cytometric analysis (reference value: 5.3%). In short, it runs like this: (§1)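 MCF-7 cells in DMEM with 10% FBS and penicillin/streptomycin at 37 °C, 5% CO2. Asynchronous cells were treated 24 h, PBS-washed, trypsinized and quenched with 0.1% trypsin inhibitor. Staining used 5× citrate/IGEPAL/spermine/Tris buffer (pH 7.6) with 50 μg/mL propidium iodide. DNA content was read by 488 nm flow cytometry and cell-cycle phases modelled.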
A general note: A flow cytometer gives signals particle by particle.

The subject of test [2] is K562. Kind of test: Cell cycle arrest in human K562 cells assessed as accumulation at S phase at 0.25 uM after 24 hrs by propidium iodide staining-based flow cytometric analysis (reference value: 50.3%).
In test [3] the test system is K562. Kind of test: Cell cycle arrest in human K562 cells assessed as accumulation at G2/M phase at 0.25 uM after 24 hrs by propidium iodide staining-based flow cytometric analysis (reference value: 15%).
The test system of test [4] is MCF7. Kind of test: Cell cycle arrest in human MCF7 cells assessed as accumulation at S phase at 0.25 uM after 24 hrs by propidium iodide staining-based flow cytometric analysis (reference value: 34.1%). In short, it runs like this:
as §1

The subject of test [5] is K562. The test is described as follows: Cell cycle arrest in human K562 cells assessed as accumulation at sub G1 phase at 0.25 uM after 24 hrs by propidium iodide staining-based flow cytometric analysis (reference value: 15%).
In test [6] the test system is K562. Kind of test: Cell cycle arrest in human K562 cells assessed as accumulation at G1 phase at 0.25 uM after 24 hrs by propidium iodide staining-based flow cytometric analysis (reference value: 34.6%).
The test system of test [7] is MCF7. Kind of test: Cell cycle arrest in human MCF7 cells assessed as accumulation at G1 phase at 0.25 uM after 24 hrs by propidium iodide staining-based flow cytometric analysis (reference value: 60.7%). In short, it runs like this:
as §1

Test [8] deals with MCF7. Kind of test: Cell cycle arrest in human MCF7 cells assessed as accumulation at sub G1 phase at 0.25 uM after 24 hrs by propidium iodide staining-based flow cytometric analysis (reference value: 7.1%). In short, it runs like this: as §1

Take `CC(=O)c1c(C)c2cnc(Nc3ccc(N4CCNCC4)cn3)nc2n(C2CCCC2)c1=O` [PALBOCICLIB]: the Activity in the test with MCF7 [1] came out at 4.6%; with K562 [2] it was 30.1%; with K562 [3], 15.9%; in the test on MCF7 [4], 5.5%; with K562 [5], 35%; in the test on K562 [6], 54%. Also, the Activity was determined as 90% with MCF7 [7] and 7.5% with MCF7 [8].
